Laboratory results from ChEMBL document CHEMBL3745617 (J Med Chem, 2015).
The source made the active and inactive calls. The calls are words filed in the database; no cut-off is given here.

Columns and labels:
MV4-11 [1] = assay: Antitumor activity against human MV4-11 cells xenografted in nu/nu mouse assessed as tumor weight at 25 mg/kg/day administered via oral gavage measured after 22 days of treatment (reference value: 2.5 g); format: functional
[2] = target: Proto-oncogene tyrosine-protein kinase receptor Ret (Homo sapiens) (UniProt P07949); assay: Inhibition of RET (unknown origin) assessed as remaining activity at 1 uM relative to control
Outline: (§1)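 KinomeScan competition binding panel of 468 kinases, with the compound tested at 1 µM. Each kinase's result is reported as percent activity remaining relative to a DMSO control.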

MV4-11 [3] = assay: Antiproliferative activity against human MV4-11 cells after 72 hrs by CelltiterGlo assay; format: functional; details: MV4-11, 72 h
[4] = Antiproliferative activity against human U2932 cells after 72 hrs by CelltiterGlo assay; format: functional; details: U2932, 72 h
[5] = target: Receptor tyrosine-protein kinase erbB-3 (Homo sapiens) (UniProt P21860); assay: Inhibition of ERBB3 (unknown origin) assessed as remaining activity at 1 uM relative to control
Outline: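 KinomeScan competitive binding panel of 468 kinases. Compound tested at a single 1 µM concentration. Read-out is percent of kinase activity remaining relative to a DMSO control.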

[6] = target: Receptor-type tyrosine-protein kinase FLT3 (Homo sapiens) (UniProt P36888); details: MOLM-14, 0.03 to 3 uM
MOLM-14 = assay: Induction of apoptosis in human MOLM14 cells assessed as cleaved PARP level at 0.03 to 1 uM after 24 hrs by immunoblot analysis; format: functional, cell-based
[7] = target: Platelet-derived growth factor receptor beta (Homo sapiens) (UniProt P09619); assay: Inhibition of PDGFRB (unknown origin) expressed in BaF3 cells assessed as inhibition of cell proliferation after 72 hrs by CelltiterGlo assay; format: cell-based
[8] = Cmax in Sprague-Dawley rat at 10 mg/kg, po; format: ADME, organism-based; parameters: dose 10 mg/kg, route oral; details: in vivo
[9] = target: Hepatocyte growth factor receptor (Homo sapiens) (UniProt P08581); assay: Inhibition of MET (unknown origin) expressed in BaF3 cells assessed as inhibition of cell proliferation after 72 hrs by CelltiterGlo assay; format: cell-based
[10] = Antiproliferative activity against human MOLM14 cells after 72 hrs by CelltiterGlo assay; format: functional; details: MOLM-14, 72 h
[11] = Clearance in Sprague-Dawley rat at 1 mg/kg, iv; format: ADME, organism-based; details: in vivo
MOLM-13 [12] = assay: Induction of apoptosis in human MOLM13 cells assessed as cleaved caspase-3 level at 0.03 to 1 uM after 12 hrs by immunoblot analysis; format: functional, cell-based
MV4-11 [13] = assay: Cell cycle arrest in human MV4-11 cells assessed as accumulation at G0/G1 phase at 0.03 to 1 uM after 24 hrs by flow cytometry; format: functional, cell-based
[14] = Tmax in Sprague-Dawley rat at 10 mg/kg, po; format: ADME, organism-based; details: in vivo
[15] = AUC(0 to infinity) in Sprague-Dawley rat at 10 mg/kg, po; format: ADME, organism-based; parameters: dose 10 mg/kg, route oral, time infinity; details: in vivo
[16] = Antiproliferative activity against human SU-DHL-2 cells after 72 hrs by CelltiterGlo assay; format: functional; details: SU-DHL-2, 72 h
[17] = target: Tyrosine-protein kinase JAK1 (Homo sapiens) (UniProt P23458); assay: Inhibition of JAK1 (unknown origin) expressed in BaF3 cells assessed as inhibition of cell proliferation after 72 hrs by CelltiterGlo assay; format: cell-based
[18] = target: Tyrosine-protein kinase Lck (Homo sapiens) (UniProt P06239); assay: Inhibition of LCK (unknown origin) expressed in BaF3 cells assessed as inhibition of cell proliferation after 72 hrs by CelltiterGlo assay; format: cell-based
[19] = target: Tyrosine-protein kinase Blk (Homo sapiens) (UniProt P51451); assay: Inhibition of BLK (unknown origin) expressed in BaF3 cells assessed as inhibition of cell proliferation after 72 hrs by CelltiterGlo assay; format: cell-based
[20] = target: Cytoplasmic tyrosine-protein kinase BMX (Homo sapiens) (UniProt P51813); assay: Inhibition of BMX (unknown origin) expressed in BaF3 cells assessed as inhibition of cell proliferation after 72 hrs by CelltiterGlo assay; format: cell-based
[21] = Antiproliferative activity against human U937 cells after 72 hrs by CelltiterGlo assay; format: functional; details: U-937, 72 h
MV4-11 [22] = assay: Induction of apoptosis in human MV4-11 cells assessed as cleaved caspase-3 level at 0.03 to 1 uM after 48 hrs by immunoblot analysis; format: functional, cell-based
MOLM-13 [23] = assay: Induction of apoptosis in human MOLM13 cells assessed as cleaved PARP level at 0.03 to 1 uM after 12 hrs by immunoblot analysis; format: functional, cell-based
[24] = Mean residence time (0 to infinity) in Sprague-Dawley rat at 1 mg/kg, iv; format: ADME, organism-based; details: in vivo
[25] = target: Mast/stem cell growth factor receptor Kit (Homo sapiens, UniProt P10721); assay: Inhibition of c-KIT (unknown origin) expressed in BaF3 cells assessed as inhibition of cell proliferation after 72 hrs by CelltiterGlo assay; format: cell-based
[26] = target: Receptor-type tyrosine-protein kinase FLT3 (Homo sapiens) (UniProt P36888); details: BaF3
[27] = target: Dual specificity mitogen-activated protein kinase kinase 5 (Homo sapiens) (UniProt Q13163); assay: Inhibition of MEK5 (unknown origin) assessed as remaining activity at 1 uM relative to control; outline: as §1
[28] = target: Receptor-type tyrosine-protein kinase FLT3 (Homo sapiens) (UniProt P36888); details: MV4-11, 0.03 to 3 uM
[29] = target: Tyrosine-protein kinase Lck (Homo sapiens) (UniProt P06239); assay: Inhibition of LCK (unknown origin) assessed as remaining activity at 1 uM relative to control; outline: as §1
[30] = Mean residence time (0 to infinity) in Sprague-Dawley rat at 10 mg/kg, po; format: ADME, organism-based; details: in vivo
MV4-11 [31] = assay: Antitumor activity against human MV4-11 cells xenografted in nu/nu mouse assessed as tumor weight at 50 mg/kg/day administered via oral gavage measured after 22 days of treatment (reference value: 2.5 g); format: functional
[32] = system: Receptor-type tyrosine-protein kinase FLT3 (Homo sapiens), P36888 [UNDEFINED MUTATION]; assay: Inhibition of FLT3 ITD mutant (unknown origin) expressed in BaF3 cells assessed as inhibition of cell proliferation after 72 hrs by CelltiterGlo assay; format: cell-based
[33] = target: Receptor-type tyrosine-protein kinase FLT3 (Homo sapiens) (UniProt P36888); details: MV4-11, 0.03 to 3 uM; remark: listed apart in the source
[34] = Cell cycle arrest in human MOLM13 cells assessed as accumulation at G0/G1 phase at 0.03 to 1 uM after 12 hrs by flow cytometry; format: functional, cell-based; details: MOLM-13
MV4-11 [35] = assay: Induction of apoptosis in human MV4-11 cells assessed as cleaved PARP level at 0.03 to 1 uM after 48 hrs by immunoblot analysis; format: functional, cell-based
[36] = Tmax in Sprague-Dawley rat at 1 mg/kg, iv; format: ADME, organism-based; details: in vivo
[37] = Half life in Sprague-Dawley rat at 1 mg/kg, iv; format: ADME, organism-based; details: in vivo
[38] = target: Tyrosine-protein kinase JAK3 (Homo sapiens) (UniProt P52333); assay: Inhibition of JAK3 (unknown origin) expressed in BaF3 cells assessed as inhibition of cell proliferation after 72 hrs by CelltiterGlo assay; format: cell-based
Chain of Tyrosine-protein kinase JAK3 (Homo sapiens) (P52333 whole entry): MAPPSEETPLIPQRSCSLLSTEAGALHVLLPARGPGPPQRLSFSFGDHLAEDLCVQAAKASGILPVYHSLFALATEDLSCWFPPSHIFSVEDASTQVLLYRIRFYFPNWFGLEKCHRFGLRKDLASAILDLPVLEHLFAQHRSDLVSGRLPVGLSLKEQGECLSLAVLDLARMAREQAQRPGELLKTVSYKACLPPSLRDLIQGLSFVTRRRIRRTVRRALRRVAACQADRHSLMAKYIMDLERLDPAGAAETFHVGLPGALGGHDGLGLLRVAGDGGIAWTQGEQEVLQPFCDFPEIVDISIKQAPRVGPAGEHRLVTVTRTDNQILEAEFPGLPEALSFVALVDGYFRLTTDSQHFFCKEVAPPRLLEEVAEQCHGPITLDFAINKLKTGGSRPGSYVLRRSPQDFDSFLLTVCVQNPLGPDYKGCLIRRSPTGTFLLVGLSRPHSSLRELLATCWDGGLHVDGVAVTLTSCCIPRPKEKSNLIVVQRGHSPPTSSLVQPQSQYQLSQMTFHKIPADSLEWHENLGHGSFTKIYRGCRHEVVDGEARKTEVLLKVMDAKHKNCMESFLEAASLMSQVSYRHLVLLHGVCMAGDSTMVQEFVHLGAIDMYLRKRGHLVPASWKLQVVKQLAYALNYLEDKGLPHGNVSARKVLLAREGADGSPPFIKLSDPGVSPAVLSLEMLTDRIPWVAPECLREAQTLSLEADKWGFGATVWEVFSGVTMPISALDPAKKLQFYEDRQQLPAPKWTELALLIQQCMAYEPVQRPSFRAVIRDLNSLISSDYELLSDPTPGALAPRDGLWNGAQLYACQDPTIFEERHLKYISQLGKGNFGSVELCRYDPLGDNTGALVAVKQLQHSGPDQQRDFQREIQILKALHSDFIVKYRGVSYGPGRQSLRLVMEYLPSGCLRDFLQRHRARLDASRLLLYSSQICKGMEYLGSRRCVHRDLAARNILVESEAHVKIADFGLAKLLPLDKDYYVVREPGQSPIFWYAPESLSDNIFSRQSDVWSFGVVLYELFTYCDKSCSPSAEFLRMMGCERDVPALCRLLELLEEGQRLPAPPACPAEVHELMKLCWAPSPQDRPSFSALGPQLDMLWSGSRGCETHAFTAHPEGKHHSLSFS

Chain of Receptor-type tyrosine-protein kinase FLT3 (Homo sapiens) (P36888 whole entry): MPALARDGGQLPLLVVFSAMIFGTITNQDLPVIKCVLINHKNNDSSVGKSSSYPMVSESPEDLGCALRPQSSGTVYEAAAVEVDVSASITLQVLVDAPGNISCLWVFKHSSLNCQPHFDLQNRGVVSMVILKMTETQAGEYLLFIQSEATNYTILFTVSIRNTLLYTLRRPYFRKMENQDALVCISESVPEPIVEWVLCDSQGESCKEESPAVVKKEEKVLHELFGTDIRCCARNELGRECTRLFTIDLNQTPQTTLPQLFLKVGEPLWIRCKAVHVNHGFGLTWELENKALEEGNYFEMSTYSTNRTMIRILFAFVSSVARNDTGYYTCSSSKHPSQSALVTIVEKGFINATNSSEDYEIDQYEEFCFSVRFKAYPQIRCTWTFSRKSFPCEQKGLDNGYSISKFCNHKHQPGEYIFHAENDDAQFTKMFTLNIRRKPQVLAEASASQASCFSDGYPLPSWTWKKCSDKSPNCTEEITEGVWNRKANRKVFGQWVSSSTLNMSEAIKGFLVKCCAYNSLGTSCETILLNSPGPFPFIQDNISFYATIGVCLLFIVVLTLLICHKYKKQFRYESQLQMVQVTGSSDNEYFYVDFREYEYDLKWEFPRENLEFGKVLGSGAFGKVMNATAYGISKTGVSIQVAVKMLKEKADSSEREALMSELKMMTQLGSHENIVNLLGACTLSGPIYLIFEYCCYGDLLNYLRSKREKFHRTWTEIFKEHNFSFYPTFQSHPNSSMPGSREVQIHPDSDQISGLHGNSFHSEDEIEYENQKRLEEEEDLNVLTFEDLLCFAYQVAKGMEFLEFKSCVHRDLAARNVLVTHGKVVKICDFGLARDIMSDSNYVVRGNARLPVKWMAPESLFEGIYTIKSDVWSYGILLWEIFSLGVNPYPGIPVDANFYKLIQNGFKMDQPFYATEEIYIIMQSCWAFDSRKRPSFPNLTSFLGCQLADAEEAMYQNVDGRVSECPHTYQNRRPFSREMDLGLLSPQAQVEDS
Chain of Tyrosine-protein kinase Lck (Homo sapiens) (P06239 2-509 limits assumed): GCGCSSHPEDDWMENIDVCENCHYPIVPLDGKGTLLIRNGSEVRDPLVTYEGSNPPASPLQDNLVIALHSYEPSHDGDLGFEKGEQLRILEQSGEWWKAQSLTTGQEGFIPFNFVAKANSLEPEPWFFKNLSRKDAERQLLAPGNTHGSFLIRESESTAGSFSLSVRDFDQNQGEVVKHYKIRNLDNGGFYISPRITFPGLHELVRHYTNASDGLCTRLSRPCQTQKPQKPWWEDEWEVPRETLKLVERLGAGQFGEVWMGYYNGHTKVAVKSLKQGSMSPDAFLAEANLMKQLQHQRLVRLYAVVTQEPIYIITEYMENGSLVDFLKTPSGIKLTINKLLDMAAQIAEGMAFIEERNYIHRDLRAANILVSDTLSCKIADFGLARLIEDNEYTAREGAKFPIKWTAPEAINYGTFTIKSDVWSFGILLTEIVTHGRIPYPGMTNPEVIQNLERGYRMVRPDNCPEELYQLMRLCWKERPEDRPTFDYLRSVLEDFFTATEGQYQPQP
Chain of Hepatocyte growth factor receptor (Homo sapiens) (P08581 whole entry): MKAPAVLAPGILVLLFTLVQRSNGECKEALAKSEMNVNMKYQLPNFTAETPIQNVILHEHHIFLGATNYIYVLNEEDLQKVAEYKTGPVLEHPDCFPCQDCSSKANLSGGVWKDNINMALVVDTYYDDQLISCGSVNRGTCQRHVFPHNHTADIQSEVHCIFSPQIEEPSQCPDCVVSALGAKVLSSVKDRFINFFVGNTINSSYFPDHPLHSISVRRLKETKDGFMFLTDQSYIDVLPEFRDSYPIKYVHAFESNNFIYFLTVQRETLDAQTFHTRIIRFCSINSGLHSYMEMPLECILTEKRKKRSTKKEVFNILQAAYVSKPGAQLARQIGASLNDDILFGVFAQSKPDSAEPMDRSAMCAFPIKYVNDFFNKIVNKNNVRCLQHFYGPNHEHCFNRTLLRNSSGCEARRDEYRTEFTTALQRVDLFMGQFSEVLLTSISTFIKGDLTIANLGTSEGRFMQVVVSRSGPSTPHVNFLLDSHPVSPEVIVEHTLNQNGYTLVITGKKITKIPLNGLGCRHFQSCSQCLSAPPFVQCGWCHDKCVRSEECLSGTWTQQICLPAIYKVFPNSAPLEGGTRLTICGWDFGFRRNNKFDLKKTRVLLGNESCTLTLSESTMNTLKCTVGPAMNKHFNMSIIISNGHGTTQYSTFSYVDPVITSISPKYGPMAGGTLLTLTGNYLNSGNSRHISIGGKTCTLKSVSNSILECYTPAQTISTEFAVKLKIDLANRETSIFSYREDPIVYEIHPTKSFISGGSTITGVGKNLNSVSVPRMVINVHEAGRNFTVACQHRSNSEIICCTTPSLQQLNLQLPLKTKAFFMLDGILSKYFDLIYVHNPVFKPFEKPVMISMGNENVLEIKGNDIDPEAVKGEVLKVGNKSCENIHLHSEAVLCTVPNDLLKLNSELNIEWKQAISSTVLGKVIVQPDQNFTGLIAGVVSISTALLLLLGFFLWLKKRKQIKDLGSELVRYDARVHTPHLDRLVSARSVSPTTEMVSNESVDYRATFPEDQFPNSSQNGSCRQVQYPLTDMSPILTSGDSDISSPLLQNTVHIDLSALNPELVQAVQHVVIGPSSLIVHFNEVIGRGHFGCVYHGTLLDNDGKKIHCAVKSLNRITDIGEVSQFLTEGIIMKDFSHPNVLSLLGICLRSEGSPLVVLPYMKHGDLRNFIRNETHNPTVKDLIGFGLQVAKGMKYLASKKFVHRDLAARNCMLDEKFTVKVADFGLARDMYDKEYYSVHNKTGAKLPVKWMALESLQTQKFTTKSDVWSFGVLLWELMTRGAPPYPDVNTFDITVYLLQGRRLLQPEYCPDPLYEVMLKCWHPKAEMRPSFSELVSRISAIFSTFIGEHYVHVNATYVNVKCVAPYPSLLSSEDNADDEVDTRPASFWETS
Chain of Platelet-derived growth factor receptor beta (Homo sapiens) (P09619 whole entry): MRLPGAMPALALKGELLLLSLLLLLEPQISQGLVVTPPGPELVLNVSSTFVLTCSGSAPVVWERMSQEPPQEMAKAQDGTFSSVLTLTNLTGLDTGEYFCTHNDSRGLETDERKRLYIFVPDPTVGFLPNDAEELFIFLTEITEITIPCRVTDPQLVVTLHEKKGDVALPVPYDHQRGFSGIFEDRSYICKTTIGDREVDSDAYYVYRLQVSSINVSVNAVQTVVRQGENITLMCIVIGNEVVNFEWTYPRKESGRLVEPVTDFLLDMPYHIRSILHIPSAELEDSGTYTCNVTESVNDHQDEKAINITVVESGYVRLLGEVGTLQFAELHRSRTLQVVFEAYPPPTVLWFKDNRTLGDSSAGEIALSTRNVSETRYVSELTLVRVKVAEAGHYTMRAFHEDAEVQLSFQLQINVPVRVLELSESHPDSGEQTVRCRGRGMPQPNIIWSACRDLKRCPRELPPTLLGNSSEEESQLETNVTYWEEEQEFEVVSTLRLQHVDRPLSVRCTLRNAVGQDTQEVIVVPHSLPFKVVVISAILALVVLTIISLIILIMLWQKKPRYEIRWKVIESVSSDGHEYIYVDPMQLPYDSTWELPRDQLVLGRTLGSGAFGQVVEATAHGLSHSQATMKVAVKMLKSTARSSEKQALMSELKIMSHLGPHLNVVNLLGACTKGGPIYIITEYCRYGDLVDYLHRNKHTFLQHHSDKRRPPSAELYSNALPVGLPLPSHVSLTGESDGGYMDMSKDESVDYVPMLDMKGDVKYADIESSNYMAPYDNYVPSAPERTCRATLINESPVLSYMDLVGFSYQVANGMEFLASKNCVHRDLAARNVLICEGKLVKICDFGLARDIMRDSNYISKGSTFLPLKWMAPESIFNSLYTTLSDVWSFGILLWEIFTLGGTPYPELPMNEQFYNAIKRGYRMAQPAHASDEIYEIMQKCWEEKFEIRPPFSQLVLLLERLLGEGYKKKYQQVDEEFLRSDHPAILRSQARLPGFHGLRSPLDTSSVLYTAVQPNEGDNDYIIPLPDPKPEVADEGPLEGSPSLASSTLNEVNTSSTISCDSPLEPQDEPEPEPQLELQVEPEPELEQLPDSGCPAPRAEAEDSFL

With `CN(C)CC(=O)N1CCC[C@@H](n2nc(-c3ccc(Oc4ccccc4)cc3)c3c(N)ncnc32)C1` the Activity (MV4-11 [1]) was 0.94 g, the Activity [2] was 0.4% and the GI50 (MV4-11 [3]) was 22 nM. The GI50 [4] was 1600 nM, the Activity [5] was 0.05% and the inhibition [6] was “Active”. The Activity (MOLM-14) was “Active”, the GI50 [7] was 680 nM and the Cmax [8] was 458 ng/mL. For the same molecule, the GI50 [9] was 2200 nM, the GI50 [10] was 42 nM and the clearance [11] was 26.9 mL/min/kg. The Activity (MOLM-13 [12]) was “Active”, the Activity (MV4-11 [13]) was “Active” and the Tmax [14] was 1.67 h. For the same molecule, the AUCinf [15] was 1880 ng·h/mL, the GI50 [16] was 5500 nM and the GI50 [17] was 3800 nM. The GI50 [18] was 310 nM, the GI50 [19] was 940 nM and the GI50 [20] was 280 nM. For the same molecule, the GI50 [21] was 9700 nM, the Activity (MV4-11 [22]) was “Active” and the Activity (MOLM-13 [23]) was “Active”. It also gave an MRT inf [24] of 1.15 h, a GI50 [25] of 1900 nM and a GI50 [26] of 16 nM. The Activity [27] was 0.45%, the inhibition [28] was “Active” and the Activity [29] was 0%. For the same molecule, the MRT inf [30] was 2.75 h, the Activity (MV4-11 [31]) was 0.3 g and the GI50 [32] was 11 nM. The inhibition [33] was “Active”, the Activity [34] was “Active” and the Activity (MV4-11 [35]) was “Active”. For the same molecule, the Tmax [36] was 1.2 min, the half-life [37] was 1.38 h and the GI50 [38] was 2500 nM.
